Assay results taken from ChEMBL document CHEMBL4699419, “Antileishmanial assessment of isoxazole derivatives against L. donovani” (RSC Med Chem, 2020).
The source made the active and inactive calls. The calls are words filed in the database; no cut-off is given here.

How the values were obtained:
[1] = test system: Leishmania amazonensis; assay: Antileishmanial activity against promastigote form of Leishmania amazonensis; format: functional, organism-based
[2] = test system: Leishmania amazonensis; assay: Antileishmanial activity against intracellular amastigote stage of Leishmania amazonensis; format: functional, organism-based
[3] = Cytotoxicity against mouse J774A1 cells assessed as reduction in cell viability incubated for 48 hrs by MTT assay; format: cell-based, J774.A1
Procedure, shortened: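 J774A.1 macrophages, 0.2 × 10^6 per well, incubated overnight at 37 °C in 5% CO2, then exposed to compounds in DMSO for 48 h, with DMSO dilutions as controls. Viability read by MTT formazan at 600 nm. CC50 = 50% viability reduction versus medium-only cells, from probit regression; three independent experiments.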

[4] = Selectivity index, ratio of CC50 for mouse J774.A1 cells to IC50 for amastigote form of Leishmania donovani MHOM/IN/80/Dd8; format: toxicity; conditions: read-out: Ratio CC50/IC50
Procedure, shortened: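 Macrophages infected at a 1:10 ratio with stationary promastigotes, then treated 72 h at 37 °C; luminescence read with Steady-Glo. IC50 values from probit analysis.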

[5] = test system: Leishmania donovani; assay: Antileishmanial activity against Leishmania donovani MHOM/IN/80/Dd8 promastigotes harboring luciferase reporter gene infected in mouse J774 cells assessed as inhibition of amastigote growth incubated for 72 hrs by Steady-Glo luminescence assay; format: functional, organism-based; conditions: Leishmania donovani, MHOM/IN/80/Dd8, J774, 72 h; read-out: IC50
Procedure, shortened: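 J774A.1 mouse macrophages (2 × 10^5 per well, RPMI-1640 + 10% FCS, 37 °C CO2) infected after 24 h with stationary-phase luciferase-transgenic promastigotes at 1:10 macrophage:parasite; compounds in complete medium for 72 h at 37 °C. Medium swapped for PBS, Steady-Glo added, luminescence read; % inhibition vs untreated control RLU. IC50 by Probit log dose/response regression, three independent experiments.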

[6] = test system: Leishmania donovani; assay: Antileishmanial activity against late log phase promastigote stage of Leishmania donovani MHOM/IN/80/Dd8 harboring luciferase reporter gene incubated for 72 hrs by Steady-Glo luminescence assay; format: functional, organism-based; conditions: Leishmania donovani, MHOM/IN/80/Dd8, 72 h; read-out: IC50
Procedure, shortened: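 Luciferase-transfected promastigotes kept at 25 ± 1 °C in medium 199 + 10% heat-inactivated FCS + G418 (20 μg ml–1). Late-log cells (5 × 10^5 per well) grown 72 h with graded compound concentrations from DMSO, DMSO dilution controls. Aliquot mixed 1:1 with Steady-Glo, luminescence (RLU) read; % inhibition vs control. IC50 by Probit regression, three independent experiments.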

[7] = test system: Leishmania donovani; assay: (§1) Antileishmanial activity against Leishmania donovani amastigotes infected in golden hamster assessed as reduction in parasite burden in spleen at 50 mg/kg, ip initiated after 2 days of pre-treatment biopsy administered for 5 days and measured on day 28 by giemsa staining based assay relative to control; format: functional; conditions: for inhibition in vivo at 50 mg/kg: 672 h, time 28 day; for inhibition: time 28.0 day
Procedure, shortened: (§2)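 Male inbred golden hamsters, 40–45 g, infected with L. donovani. Animals with +1 infection on pre-treatment spleen biopsy randomized, five per group. Intraperitoneal dosing in a vehicle of 10% Tween-80/ethanol (70:30) in ddH2O, 10% final, began 2 days after biopsy and ran 5 consecutive days; vehicle-only controls. Giemsa-stained spleen biopsies taken on day 7 or 28; percentage inhibition computed from initial, treated and untreated-control amastigote counts.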

[8] = test system: Leishmania donovani; assay: as §1, with “7” for “28”; format: functional; conditions: for inhibition in vivo at 50 mg/kg: 168 h, time 7 day; for inhibition: time 7.0 day; procedure, shortened: as §2
[9] = Half life in golden hamster at 100 mg/kg, po measured upto 24 hrs by LC/MS-MS analysis; format: ADME, organism-based, Mesocricetus auratus; conditions: in vivo
Procedure, shortened: (§3)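 Male Syrian hamsters, three per group; single oral dose of 100 mg kg–1 as a suspension in 0.5% sodium carboxymethylcellulose. Plasma concentrations followed over 24 h by LC–MS/MS with electrospray ionization. Parameters derived by non-compartmental analysis; mean ± SD of n = 3.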

[10] = test system: Leishmania donovani; assay: as §1, with “100” for “50”, “po” for “ip”; format: functional; conditions: 672 h, time 28 day
Procedure, shortened: (§4)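 Male inbred golden hamsters, 40–45 g, infected with L. donovani. Animals with +1 infection on pre-treatment spleen biopsy (5–15 amastigotes/100 spleen cell nuclei) randomized, five per group. Oral dosing in 5% carboxymethyl cellulose vehicle began 2 days after biopsy and ran 5 consecutive days; vehicle-only infected controls. Giemsa-stained spleen biopsies taken on day 7 or 28 after the last dose; PI = 100 – [ANAT × 100/(INAT × TIUC)].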

[11] = test system: Leishmania donovani; assay: as §1, with “100” for “50”, “po” for “ip”, “7” for “28”; format: functional; conditions: 168 h, time 7 day; procedure, shortened: as §4
[12] = Tmax in golden hamster at 100 mg/kg, po measured upto 24 hrs by LC/MS-MS analysis; format: ADME, organism-based, Mesocricetus auratus; conditions: in vivo; procedure, shortened: as §3
[13] = AUC (0 to infinity) in golden hamster at 100 mg/kg, po measured upto 24 hrs by LC/MS-MS analysis; format: ADME, organism-based, Mesocricetus auratus; parameters: route oral, dose 100 mg/kg, time <=24; conditions: in vivo; procedure, shortened: as §3
[14] = Drug metabolism in golden hamster at 100 mg/kg, po measured upto 24 hrs by LC/MS-MS analysis; format: ADME, organism-based, Mesocricetus auratus; conditions: in vivo
[15] = MRT in golden hamster at 100 mg/kg, po measured upto 24 hrs by LC/MS-MS analysis; format: ADME, organism-based, Mesocricetus auratus; conditions: in vivo; procedure, shortened: as §3
[16] = Cmax in golden hamster at 100 mg/kg, po measured upto 24 hrs by LC/MS-MS analysis; format: ADME, organism-based, Mesocricetus auratus; parameters: route oral, dose 100 mg/kg, time <=24; conditions: in vivo; procedure, shortened: as §3
[17] = test system: Leishmania donovani; assay: as §1, with “30” for “50”, “po” for “ip”, “7” for “28”; format: functional; conditions: 168 h, time 7 day; procedure, shortened: as §4
[18] = test system: Leishmania donovani; assay: as §1, with “30” for “50”, “po” for “ip”; format: functional; conditions: 672 h, time 28 day; procedure, shortened: as §4
[19] = test system: Leishmania amazonensis; assay: Antileishmanial activity against intracellular amastigote stage of Leishmania amazonensis (IFLA/BR/1967/PH8 strain) assessed as reduction in parasite viability incubated for 24 hrs by Neubauer chamber cell counting method; format: functional, organism-based; conditions: IFLA/BR/1967/PH8, 24 h
[20] = test system: Leishmania amazonensis; assay: Antileishmanial activity against promastigote form of Leishmania amazonensis (IFLA/BR/1967/PH8 strain) assessed as reduction in parasite viability incubated for 72 hrs by MTT assay; format: functional, organism-based; conditions: IFLA/BR/1967/PH8, 72 h

Question: With `COc1cc(-c2cc(-c3ccc4c(c3)OCO4)no2)cc(OC)c1OC` as the molecule, how does the IC50 [1] read?
Answer: 18.3 µM

Question: And the IC50 [2]?
Answer: 2.9 µM

Question: With `COC(=O)c1c(NCc2ccc(Cl)cc2)noc1-c1cc2c(cc1[N+](=O)[O-])OCO2` as the molecule, how does the CC50 at 48 h [3] read?
Answer: 33 µM

Question: What about the selectivity ratio [4] of the same molecule?
Answer: 7

Question: What about the IC50 [5] of the same molecule?
Answer: 4.59 µM

Question: What about the IC50 [6] of the same molecule?
Answer: 15.5 µM

Question: And the inhibition in vivo at 50 mg/kg [7]?
Answer: 2.08%

Question: What about the inhibition in vivo at 50 mg/kg [8] of the same molecule?
Answer: 13.5%

Question: Which CC50 at 48 h [3] does the source give for `COC(=O)c1c(NCCNc2ccnc3cc(Cl)ccc23)noc1-c1ccc(Cl)cc1Cl` here?
Answer: 3.45 µM

Question: And the selectivity ratio [4]?
Answer: 4.05

Question: And the IC50 [5]?
Answer: 0.85 µM

Question: What about the IC50 [6] of the same molecule?
Answer: 1.86 µM

Question: What about the inhibition [7] of the same molecule?
Answer: inactive

Question: And the inhibition in vivo at 50 mg/kg [8]?
Answer: 19.3%

Question: Which half-life [9] does the source give for `COC(=O)c1c(NCc2ccc(C(C)(C)C)cc2)noc1-c1cc2c(cc1[N+](=O)[O-])OCO2` here?
Answer: 3.78 h

Question: What about the CC50 at 48 h [3] of the same molecule?
Answer: 7.49 µM

Question: What about the selectivity ratio [4] of the same molecule?
Answer: 14

Question: What about the IC50 [5] of the same molecule?
Answer: 0.54 µM

Question: And the inhibition in vivo at 100 mg/kg [10]?
Answer: 12.7%

Question: What about the IC50 [6] of the same molecule?
Answer: 2.14 µM

Question: And the inhibition in vivo at 100 mg/kg [11]?
Answer: 69.5%

Question: What about the inhibition in vivo at 50 mg/kg [7] of the same molecule?
Answer: 28.6%

Question: What about the inhibition in vivo at 50 mg/kg [8] of the same molecule?
Answer: 71.1%

Question: What about the Tmax [12] of the same molecule?
Answer: 3 h

Question: And the AUC(0-inf) [13]?
Answer: 149 ng·h/mL

Question: What about the Drug metabolism [14] of the same molecule?
Answer: Metabolite_Detected

Question: What about the MRT [15] of the same molecule?
Answer: 9.53 h

Question: What about the Cmax [16] of the same molecule?
Answer: 15.4 ng/mL

Question: For `COC(=O)c1c([N+](=O)[O-])noc1-c1ccc(Cl)cc1Cl`, which CC50 at 48 h [3] is on record?
Answer: 19.7 µM

Question: What about the selectivity ratio [4] of the same molecule?
Answer: 4.49

Question: And the IC50 [5]?
Answer: 4.38 µM

Question: What about the IC50 [6] of the same molecule?
Answer: 1.82 µM

Question: And the inhibition in vivo at 50 mg/kg [7]?
Answer: 29%

Question: What about the inhibition in vivo at 50 mg/kg [8] of the same molecule?
Answer: 39.5%

Question: With `COC(=O)c1c(NCc2ccc(Cl)cc2)noc1-c1ccc(Cl)cc1Cl` as the molecule, how does the CC50 at 48 h [3] read?
Answer: 176 µM

Question: What about the selectivity ratio [4] of the same molecule?
Answer: 56.6

Question: What about the IC50 [5] of the same molecule?
Answer: 3.1 µM

Question: What about the IC50 [6] of the same molecule?
Answer: 14.1 µM

Question: What about the inhibition [7] of the same molecule?
Answer: inactive

Question: And the inhibition in vivo at 50 mg/kg [8]?
Answer: 29.2%

Question: With `COC(=O)c1c([N+](=O)[O-])noc1-c1cc2c(cc1[N+](=O)[O-])OCO2` as the molecule, how does the CC50 at 48 h [3] read?
Answer: 113 µM

Question: And the selectivity ratio [4]?
Answer: 6.51

Question: What about the IC50 [5] of the same molecule?
Answer: 17.4 µM

Question: And the inhibition in vivo at 100 mg/kg [10]?
Answer: 66%

Question: And the IC50 [6]?
Answer: 0.67 µM

Question: What about the inhibition in vivo at 100 mg/kg [11] of the same molecule?
Answer: 48.4%

Question: And the inhibition in vivo at 50 mg/kg [7]?
Answer: 71.2%

Question: And the inhibition in vivo at 50 mg/kg [8]?
Answer: 36%

Question: For `COC(=O)c1c(NCCNc2ccnc3cc(Cl)ccc23)noc1-c1ccc([N+](=O)[O-])cc1`, which CC50 at 48 h [3] is on record?
Answer: 3.79 µM

Question: What about the selectivity ratio [4] of the same molecule?
Answer: 4.16

Question: What about the IC50 [5] of the same molecule?
Answer: 0.91 µM

Question: And the IC50 [6]?
Answer: 1.87 µM

Question: What about the inhibition [7] of the same molecule?
Answer: inactive

Question: What about the inhibition [8] of the same molecule?
Answer: inactive

Question: Which CC50 at 48 h [3] does the source give for `COC(=O)c1c(NCCCCNc2ccnc3cc(Cl)ccc23)noc1-c1ccccc1[N+](=O)[O-]` here?
Answer: 77.7 µM

Question: And the selectivity ratio [4]?
Answer: 8.99

Question: What about the IC50 [5] of the same molecule?
Answer: 8.63 µM

Question: What about the IC50 [6] of the same molecule?
Answer: 1.95 µM

Question: And the inhibition [7]?
Answer: inactive

Question: What about the inhibition [8] of the same molecule?
Answer: inactive

Question: For `CCCCCCCCCCCCCCCCOP(=O)([O-])OCC[N+](C)(C)C` [MILTEFOSINE], which CC50 at 48 h [3] is on record?
Answer: 53.3 µM

Question: And the selectivity ratio [4]?
Answer: 5.76

Question: And the IC50 [5]?
Answer: 9.25 µM

Question: What about the IC50 [6] of the same molecule?
Answer: 2.52 µM

Question: And the inhibition in vivo at 30 mg/kg [17]?
Answer: 97.3%

Question: What about the inhibition in vivo at 30 mg/kg [18] of the same molecule?
Answer: 98.4%

Question: With `COc1cc(-c2cc(-c3cc(OC)c(OC)c(OC)c3)on2)cc(OC)c1OC` as the molecule, how does the IC50 [1] read?
Answer: 18.3 µM

Question: What about the IC50 [2] of the same molecule?
Answer: 2.9 µM

Question: Which results are given for `COC(=O)c1c(NCc2ccccc2)noc1-c1ccc([N+](=O)[O-])cc1`?
Answer: CC50 at 48 h [3]: 85.4 µM; selectivity ratio [4]: 6.16; IC50 [5]: 13.8 µM; IC50 [6]: 3.9 µM; inhibition in vivo at 50 mg/kg [7]: 75.2%; inhibition in vivo at 50 mg/kg [8]: 44%

Question: Which results are given for `O=[N+]([O-])c1ccc(-c2cc(-c3ccc(CCl)cc3)on2)o1`?
Answer: IC50 [19]: 0.6 µM; IC50 [20]: 3.5 µM
